Screening data as filed in PubChem.
An excerpt weighted towards active compounds, which were near 2.5% of everything screened.
ADAM17 inh = inhibitors of human ADAM17; P78536; recombinant ADAM17, EDANS/DABCYL FRET peptide cleavage; inhibition, % at 6.95 µM; hit rate 0.83% among 370,000; AID 720648;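 active means inhibition above the mean of compounds lying between control limits plus 3 SD, set per campaign, cut at about 8.5% in these data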;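 further: 0% = DMSO-only wells as the low control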
JMJD2C inh = blocks human GASC-1 demethylase activity | Q9H3R0 | GST-JMJD2C(1-420) H3K9me3 demethylation, DELFIA europium | inhibition, % at 2.35 µM | hit rate 0.069% among 330,000;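 active means more than half of a compound's replicate wells show inhibition beyond 50%, single wells judged on their own value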;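 further: signal counts dimethyl H3K9 product captured on neutravidin plate; 0% = median of DMSO wells and 100% = 0.3 times that DMSO median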
NR2E3 ag-1 = activates human NR2E3 receptor; Q9Y5X4; CHO-S Gal4-NCOR/VP16-NR2E3 two-hybrid, luciferase; inhibition of corepressor binding, % at 3.98 µM; hit rate 0.35% among 360,000;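 active means inhibition above the mean of all tested compounds plus 3 SD, cut at about 70% in these data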;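 further: 0% = DMSO with NR2E3 transfected cells and 100% = cells lacking NR2E3 construct; higher means lower luciferase signal from less NR2E3 corepressor binding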
ADAM10 inh = inhibitors of human ADAM10 | O14672 | recombinant ADAM10, EDANS/DABCYL FRET peptide cleavage, 3 h | inhibition, % at 7 µM | hit rate 0.62% among 370,000 | AID 720582;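 active means inhibition above a per-campaign cutoff equal to the mean of compounds falling between control-based bounds plus 3 SD, cut at about 20% in these data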;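 further: 0% = DMSO wells while the 100% control is not disclosed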
KLK7 zymogen act = activates the human kallikrein-7 zymogen; hit rate 0.9% among 370,000; purified proKLK7, EDANS-DABCYL substrate fluorescence; 100% is mature enzyme control, 0% vehicle; P49862; activation, % at 7 µM; AID 652039;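 active means activation above the mean of all tested compounds plus 3 SD, computed per campaign excluding outliers beyond control limits, cut at about 13% in these data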
Target sequence (P49862 whole entry, looked up): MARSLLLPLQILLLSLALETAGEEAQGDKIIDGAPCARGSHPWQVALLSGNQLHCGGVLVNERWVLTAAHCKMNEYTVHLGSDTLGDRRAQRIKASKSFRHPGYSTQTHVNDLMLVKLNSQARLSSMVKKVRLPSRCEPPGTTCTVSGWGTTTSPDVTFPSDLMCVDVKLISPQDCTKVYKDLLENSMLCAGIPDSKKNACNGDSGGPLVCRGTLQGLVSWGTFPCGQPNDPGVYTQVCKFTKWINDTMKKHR
NR2E3 ag-2 = NR2E3 (human) agonism; GST-NR2E3/biotin-RetCOR TR-FRET, 1536-well; inhibition of corepressor binding, % at 4.78 µM; hit rate 0.12% among 320,000; Q9Y5X4;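 active means percent inhibition above the cutoff of mean plus 3 SD of all tested compounds, set per screening campaign, cut at about 20% in these data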;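 further: 0% = DMSO wells and 100% = biotin wells as full block of FRET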
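Format: 1536-well format; test system: GST-NR2E3 and biotin-RetCOR proteins; read-out basis: percent inhibition of TR-FRET ratio; timing: 5 h incubation at 4 °C; detection: time-resolved FRET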
proKLK7 act conf = confirmation of human kallikrein-7 zymogen activators; shares compounds with KLK7 zymogen act; purified proKLK7, EDANS-DABCYL substrate fluorescence; scaled: vehicle 0, mature enzyme 100; activation, % at 7 µM; hit rate 68% among 3,200;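 active means activation, as change over the incubation, above the mean of all tested compounds plus 3 SD, cut at about 13% in these data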
EDANS-DABCYL int = counter-screen for kallikrein-7 activators: EDANS-DABCYL optical interference | hit rate 80% among 3,200 | EDANS-DABCYL substrate fluorescence interference, no enzyme, 4 h; solvent 0%, active enzyme control 100% | activation, % at 7 µM | shares compounds with KLK7 zymogen act | AID 686952;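 active means activation above the all-compound mean plus 3 SD, ignoring values outside control-based bounds, cut at about 4.8% in these data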;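 further: value is the 4 h activation minus the activation read at time zero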
K7 EDANS ctr = optically interferes with EDANS-DABCYL fluorescence, kallikrein-7 activator counter-screen. AID 720493. EC50, µM. EDANS-DABCYL peptide fluorescence interference, no enzyme. hit rate 20% among 250. shares compounds with KLK7 zymogen act;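 active means compounds that raise the fluorescence signal in this interference counterscreen, with EC50 at or below 10 µM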;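 further: intact quenched peptide substrate alone read at 355 nm excitation and 520 nm emission; signal is fluorescence gain from T0 to T4 after four hours at room temperature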
* hit, by the source's call; i = inactive; nt = not tested or not shown.

SMILES	ADAM17 inh	JMJD2C inh	NR2E3 ag-1	ADAM10 inh	KLK7 zymogen act	NR2E3 ag-2	proKLK7 act conf	EDANS-DABCYL int	others
CCOC(=O)c1ccc(Oc2c(C)oc3c(CN4CCN(C)CC4)c(O)ccc3c2=O)cc1	i	6	10	i	119*	-1	76*	70*
Cc1ccc([C@H]2C(C(=O)O)=C[C@@H](CC3CCCC3)N2S(=O)(=O)c2ccc(C)cc2)cc1	0	nt	-4	-7	0	nt	nt	nt
N/C(=N\C(=O)OCc1ccccc1)N(Cc1ccccc1)C(C#CC1=CCCCC1)Cc1ccccc1 (stereo not drawn)	4	nt	nt	-5	0	nt	nt	nt
Cc1cc2nc(-c3ccc[nH]c3=O)[nH]c2cc1C	i	13	-123	i	68*	-1	64*	71*
C[C@H]1[C@@H](c2ccccc2)OC(O)([C@H](Cc2ccccc2)NC(=O)OC(C)(C)C)CN1C (stereo partly drawn)	-1	nt	nt	3	nt	nt	nt	nt
O=C(Nc1ccc2c(c1)OCO2)N1CCC(c2nc3ccc(Cl)cc3[nH]2)CC1	-2	nt	nt	1	0	nt	nt	nt
COc1cc2c(cc1/C=C/C(=O)O)OC(C)C2 (stereo not drawn)	i	4	-27	i	64*	1	64*	74*
O=C(Cn1[nH]c(=O)c2ccccc2c1=O)NNC(=O)c1ccccc1	-4	-7	-9	-11	0	1	nt	nt
COc1cc2c(cc1OC)CN(Cc1ccc(F)cc1)CC2	-444	-2	-2	i	39*	-6	14*	18*
COC(=O)[C@]12C[C@H](CC(=O)N3CCC(c4ccccc4)CC3)C(=O)N(Cc3ccco3)C1=C[C@H](C(C)(C)C)O[C@@H]2C	4	nt	nt	4	1	nt	nt	nt
CN1CCN(CCCNC(=O)c2ccc3c(c2)N(Cc2ccc(F)cc2)CCS3)CC1	i	13	-6	i	76*	4	-8	-15
C#CCOCCOCCOCCNc1nc(N2CCN(C(=O)CCCCCCCCCCNC(=O)[C@H](CCCCN)n3cc(C)nn3)CC2)nc(N2CCN(C(=O)CCCCCCCCCCNC(=O)[C@@H]([C@H](C)O)n3cc(C)nn3)CC2)n1	nt	nt	1	nt	nt	0	nt	nt
CC[C@]12c3[nH]c4cc(-c5ccco5)ccc4c3CCN1C(=O)[C@@H](CC(=O)NCCN1CCOCC1)C[C@@H]2C(=O)N1CCN(C(=O)c2ccco2)CC1	-48	nt	-58	-182	88*	nt	64*	86*
COCCCNC(=O)c1ccc2nc3ccccc3c(=O)n2c1	-447	14	-8	i	31*	-1	60*	68*
CCOC(=O)C1=C(C)N=c2sc(=Cc3cc(Cl)c(OCC(=O)O)c(Cl)c3)c(=O)n2C1c1cccc(OC)c1 (stereo not drawn)	-2	nt	5	3	0	nt	nt	nt
CC(C)CNC(=O)C1CSCCS(=O)(=O)N1Cc1ccccc1 (stereo not drawn)	-3	nt	nt	-2	0	nt	nt	nt
Cc1c(C)c2c(OCC(=O)N[C@@H](CC(C)C)C(=O)O)cc3c(c2oc1=O)CCC(C)(C)O3	i	0	7	i	45*	nt	41*	27*	K7 EDANS ctr=>70
CS(=O)(=O)NN1C(=O)c2ccccc2NC1c1ccccc1 (stereo not drawn)	-219	-13	13	i	79*	4	10	15*
CC(C)CNC(=O)c1ccc(-c2ccc(F)c(F)c2)c2ccoc12	3	nt	-25	-17	0	nt	nt	nt
C#CCOc1c(Cl)cc(C2C3=C(CCCC3=O)N(CC(=O)O)C3=C2C(=O)CCC3)cc1OC	i	3	16	i	16*	-3	72*	80*
CC1=CC(=O)c2c(O)ccc(O)c2C1=O	nt	nt	nt	nt	nt	2	nt	nt
CCN(CC)CCN(C(=O)c1cc2c(ccc3ccccc32)oc1=O)c1nc2cc3c(cc2s1)OCCO3	i	-7	12	i	46*	4	61*	65*
